How the values were obtained:
[1] = (§1) Cytotoxicity against VSV infected human HeLa cells by trypan blue exclusion method; type: cell-based; settings: HeLa cells infected with VSV
Method in brief: (§2)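 Uninfected confluent cultures were run in parallel with the infected cultures. Medium was replaced by 1 ml maintenance medium with serial compound concentrations; cell controls received no compound. Cultures were incubated at 37 °C. After 2 and 7 days, compound was withdrawn and viability was determined by trypan blue exclusion.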

[2] = (§3) Cytotoxicity against Human coxsackievirus B4 infected human HeLa cells by trypan blue exclusion method; type: cell-based; settings: HeLa cells infected with human coxsackievirus B4; method in brief: as §2
[3] = (§4) Cytotoxicity against Respiratory syncytial virus infected human HeLa cells by trypan blue exclusion method; type: cell-based; settings: HeLa cells infected with respiratory syncytial virus; method in brief: as §2
[4] = (§5) Cytotoxicity against Herpes simplex virus 1 KOS infected HEL cells by trypan blue exclusion method; type: cell-based; settings: human, HEL cells infected with herpes simplex virus 1 KOS; method in brief: as §2
[5] = (§6) Cytotoxicity against Herpes simplex virus 2 G infected HEL cells by trypan blue exclusion method; type: cell-based; settings: human, HEL cells infected with herpes simplex virus 2 G; method in brief: as §2
[6] = (§7) Cytotoxicity against Vaccinia virus infected HEL cells by trypan blue exclusion method; type: cell-based; settings: human, HEL cells infected with vaccinia virus; method in brief: as §2
[7] = (§8) Cytotoxicity against VSV infected HEL cells by trypan blue exclusion method; type: cell-based; settings: human, HEL cells infected with VSV; method in brief: as §2
[8] = (§9) Cytotoxicity against PIV 3 infected african green monkey Vero cells by trypan blue exclusion method; type: cell-based; settings: chlorocebus sabaeus, Vero cells infected with PIV 3; method in brief: as §2
[9] = (§10) Cytotoxicity against Reovirus 1 infected african green monkey Vero cells by trypan blue exclusion method; type: cell-based; settings: chlorocebus sabaeus, Vero cells infected with reovirus 1; method in brief: as §2
[10] = (§11) Cytotoxicity against Sindbis virus infected african green monkey Vero cells by trypan blue exclusion method; type: cell-based; settings: chlorocebus sabaeus, Vero cells infected with Sindbis virus; method in brief: as §2
[11] = (§12) Cytotoxicity against Human coxsackievirus B4 infected african green monkey Vero cells by trypan blue exclusion method; type: cell-based; settings: chlorocebus sabaeus, Vero cells infected with human coxsackievirus B4; method in brief: as §2
[12] = (§13) Cytotoxicity against Punta Toro virus infected african green monkey Vero cells by trypan blue exclusion method; type: cell-based; settings: chlorocebus sabaeus, Vero cells infected with Punta Toro virus; method in brief: as §2
Coxsackievirus B4 [13] = assay: Antiviral activity against Human coxsackievirus B4 infected in human HeLa cells assessed as protection from virus-induced cytopathogenicity after 2 days by MTT assay; type: functional, organism-based; settings: Enterovirus B, 48 h
[14] = test system: Respiratory syncytial virus; assay: Antiviral activity against Respiratory syncytial virus infected in human HeLa cells assessed as protection from virus-induced cytopathogenicity after 4 days by MTT assay; type: functional, organism-based; settings: 96 h
Human alphaherpesvirus 1 [15] = assay: Antiviral activity against Herpes simplex virus 1 KOS infected in HEL cells assessed as protection from virus-induced cytopathogenicity after 2 to 3 days by MTT assay; type: functional, organism-based; settings: Human alphaherpesvirus 1, KOS
Human alphaherpesvirus 2 = assay: Antiviral activity against Herpes simplex virus 2 G infected in HEL cells assessed as protection from virus-induced cytopathogenicity after 2 to 3 days by MTT assay; type: functional, organism-based; settings: Human alphaherpesvirus 2, strain G
[16] = test system: Vesicular stomatitis virus; assay: Antiviral activity against VSV infected in HEL cells assessed as protection from virus-induced cytopathogenicity after 1 to 2 days by MTT assay; type: functional, organism-based
Human alphaherpesvirus 1 [17] = assay: Antiviral activity against acyclovir-sensitive Herpes simplex virus 1 KOS infected in HEL cells assessed as protection from virus-induced cytopathogenicity after 2 to 3 days by MTT assay; type: functional, organism-based; settings: Human alphaherpesvirus 1, KOS
Human respirovirus 3 = assay: Antiviral activity against PIV 3 infected in african green monkey Vero cells assessed as protection from virus-induced cytopathogenicity after 6 to 7 days by MTT assay; type: functional, organism-based; settings: Human respirovirus 3, Vero
Sindbis virus = assay: Antiviral activity against Sindbis virus infected in african green monkey Vero cells assessed as protection from virus-induced cytopathogenicity after 2 to 3 days by MTT assay; type: functional, organism-based
Coxsackievirus B4 [18] = assay: Antiviral activity against Human coxsackievirus B4 infected in african green monkey Vero cells assessed as protection from virus-induced cytopathogenicity after 2 days by MTT assay; type: functional, organism-based; settings: Enterovirus B, 48 h
Influenza A virus [19] = assay: Antiviral activity against Influenza A virus H1N1 infected in MDCK cells assessed as protection from virus-induced cytopathogenicity after 6 to 7 days by MTT assay; type: functional, organism-based
[20] = test system: Human immunodeficiency virus 1; assay: Antiviral activity against HIV1 3B-infected in human MT4 cells assessed as protection from virus-induced cytopathogenicity after 5 days by MTT assay; type: functional, organism-based; settings: Human immunodeficiency virus 1, 3B, MT4, 120 h
Method in brief: (§14)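 MT-4 cells at 3 × 10^4 per well were infected with HIV (IIIB or ROD) at 50% cell culture infective doses. Graded compound concentrations were added immediately after infection. Plates were incubated for 5 days at 37 °C and viable cells were counted by MTT.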

[21] = test system: Human immunodeficiency virus 2; assay: Antiviral activity against HIV2 ROD infected in human MT4 cells assessed as protection from virus-induced cytopathogenicity after 5 days by MTT assay; type: functional, organism-based; settings: Human immunodeficiency virus 2, ISOLATE ROD, MT4, 120 h; method in brief: as §14
[22] = Cytotoxicity against HIV2 ROD infected human MT4 cells by MTT assay; type: cell-based; settings: MT4 cells infected with HIV-2 ROD
Method in brief: (§15)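 MT-4 cells (3 × 10^4 per well) were cultured in microdilution trays with various concentrations of compound, then incubated 5 days at 37 °C, and viable cell number was read by MTT.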

[23] = Selectivity index, ratio of CC50 for HIV2 ROD infected human MT4 cells to IC50 for […] ROD; type: functional
HeLa [24] = assay: as §1; type: cell-based; settings: hela; method in brief: as §2
HeLa [25] = assay: as §3; type: cell-based; settings: hela; method in brief: as §2
HeLa [26] = assay: as §4; type: cell-based; settings: hela; method in brief: as §2
HEL [27] = assay: as §5; type: cell-based; settings: human, hel; method in brief: as §2
HEL [28] = assay: as §6; type: cell-based; settings: human, hel; method in brief: as §2
HEL [29] = assay: as §7; type: cell-based; settings: human, hel; method in brief: as §2
HEL [30] = assay: as §8; type: cell-based; settings: human, hel; method in brief: as §2
HEL [31] = assay: Cytotoxicity against acyclovir-sensitive Herpes simplex virus 1 KOS infected HEL cells by trypan blue exclusion method; type: cell-based; settings: human; method in brief: as §2
Vero [32] = assay: as §9; type: cell-based; settings: chlorocebus sabaeus, vero; method in brief: as §2
Vero [33] = assay: as §10; type: cell-based; settings: chlorocebus sabaeus, vero; method in brief: as §2
Vero [34] = assay: as §11; type: cell-based; settings: chlorocebus sabaeus, vero; method in brief: as §2
Vero [35] = assay: as §12; type: cell-based; settings: chlorocebus sabaeus, vero; method in brief: as §2
Vero [36] = assay: as §13; type: cell-based; settings: chlorocebus sabaeus, vero; method in brief: as §2
[37] = Cytotoxicity against Feline coronavirus infected cat CRFK cells by trypan blue exclusion method; type: cell-based, Felis catus; settings: crfk; method in brief: as §2
[38] = Cytotoxicity against Feline herpesvirus infected cat CRFK cells by trypan blue exclusion method; type: cell-based, Felis catus; settings: crfk; method in brief: as §2
MDCK [39] = assay: Cytotoxicity against Influenza A virus subtype H1N1 infected MDCK cells by trypan blue exclusion method; type: cell-based, Canis lupus familiaris; settings: dog
MDCK [40] = assay: Cytotoxicity against Influenza A virus subtype H3N2 infected MDCK cells by trypan blue exclusion method; type: cell-based, Canis lupus familiaris; settings: dog
MDCK [41] = assay: Cytotoxicity against Influenza B virus infected MDCK cells by trypan blue exclusion method; type: cell-based, Canis lupus familiaris; settings: dog
[42] = Cytotoxicity against HIV1 3B-infected human MT4 cells by MTT assay; type: cell-based; settings: MT4 cells infected with HIV-1 3B; method in brief: as §15
[43] = test system: Mammalian orthoreovirus 1; assay: Antiviral activity against Reovirus 1 infected in african green monkey Vero cells assessed as protection from virus-induced cytopathogenicity after 6 to 7 days by MTT assay; type: functional, organism-based; settings: Mammalian orthoreovirus 1, Vero
[44] = test system: Vesicular stomatitis virus; assay: Antiviral activity against VSV infected in human HeLa cells assessed as protection from virus-induced cytopathogenicity after 1 to 2 days by MTT assay; type: functional, organism-based
Punta Toro virus = assay: Antiviral activity against Punta Toro virus infected in african green monkey Vero cells assessed as protection from virus-induced cytopathogenicity by MTT assay; type: functional, organism-based
Feline coronavirus = assay: Antiviral activity against Feline coronavirus infected in cat CRFK cells assessed as protection from virus-induced cytopathogenicity by MTT assay; type: functional, organism-based; settings: Alphacoronavirus 1, CRFK
Felid alphaherpesvirus 1 = assay: Antiviral activity against Feline herpesvirus infected in cat CRFK cells assessed as protection from virus-induced cytopathogenicity by MTT assay; type: functional, organism-based; settings: Felid alphaherpesvirus 1, CRFK
Influenza A virus [45] = assay: Antiviral activity against Influenza A virus H3N2 infected in MDCK cells assessed as protection from virus-induced cytopathogenicity after 6 to 7 days by MTT assay; type: functional, organism-based
Influenza B virus = assay: Antiviral activity against Influenza B virus infected in MDCK cells assessed as protection from virus-induced cytopathogenicity after 6 to 7 days by MTT assay; type: functional, organism-based

NC(=O)c1ncn([C@@H]2O[C@H](CO)[C@@H](O)[C@H]2O)n1 [RIBAVIRIN]
7000 nM: EC50 (Influenza A virus [19])
10000 nM: EC50 (Human alphaherpesvirus 1 [15])
50000 nM: EC50 (Human alphaherpesvirus 2)
> 250000 nM: CC50 [1] | CC50 [2] | CC50 [3] | CC50 [4] | CC50 [5] | CC50 [6] | CC50 [7] | CC50 [8] | CC50 [9] | CC50 [10] | CC50 [11] | CC50 [12] | EC50 [16] | EC50 (Coxsackievirus B4 [18])
30000 nM: EC50 (Coxsackievirus B4 [13]) | EC50 [14]
111000 nM: EC50 (Sindbis virus)
125000 nM: EC50 (Human alphaherpesvirus 1 [17])
95000 nM: EC50 (Human respirovirus 3)

COc1cc(/C=C/C(=O)CC(=O)/C=C/c2ccc(OCCOC(=O)CCC(NC(=O)c3ccc(NCc4cnc5nc(N)[nH]c(=O)c5n4)cc3)C(=O)O)c(OC)c2)ccc1O (configuration not stated)
> 69 nM: CC50 [22]
> 63 nM: CC50 [42]
105 nM: EC50 (Felid alphaherpesvirus 1)
> 119 nM: CC50 (HeLa [24]) | CC50 (HeLa [25]) | CC50 (HeLa [26]) | CC50 (HEL [27]) | CC50 (HEL [28]) | CC50 (HEL [29]) | CC50 (HEL [30]) | CC50 (HEL [31]) | CC50 (Vero [32]) | CC50 (Vero [33]) | CC50 (Vero [34]) | CC50 (Vero [35]) | CC50 (Vero [36]) | CC50 [37] | CC50 [38] | CC50 (MDCK [39]) | CC50 (MDCK [40]) | CC50 (MDCK [41]) | EC50 (Coxsackievirus B4 [13]) | EC50 [43] | EC50 [44] | EC50 [14] | EC50 (Human alphaherpesvirus 1 [15]) | EC50 (Human alphaherpesvirus 2) | EC50 [16] | EC50 (Human alphaherpesvirus 1 [17]) | EC50 (Human respirovirus 3) | EC50 (Sindbis virus) | EC50 (Coxsackievirus B4 [18]) | EC50 (Punta Toro virus) | EC50 (Influenza A virus [19]) | EC50 (Influenza A virus [45]) | EC50 (Influenza B virus)
69 nM: IC50 [21]
63 nM: IC50 [20]
78 nM: EC50 (Feline coronavirus)
<1: Ratio CC50/IC50 [23]
